# “And” between values parts separate entries of the source, which are not always exact repeats. Identical values can stand only once. “Also recorded” adds a separate entry of the source.
# Experiments:
# Assay in all cases: Inside-out patch-clamp of CFTR currents in transfected CHO cells
# Assay type in all cases: cell-based
# [1] = biological target: T360A-CFTR (Homo sapiens, UniProt P13569, T360A)
# Procedure, shortened: (§1)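 CFTR construct and GFP plasmid cotransfected into CHO cells, held at 27°C for 2–6 d. Inside-out patches at room temperature, −30 mV, NMDG-Cl solutions at pH 7.4. Channels preactivated with 25 IU PKA plus 2 mM MgATP, then test compound (max 40 µM) applied in 2 mM ATP. ATP-subtracted steady-state currents normalized to the 3 µM response in the same patch. Hill fit with base 0 and maximum 1; EC50 ± SD of fit; 3–7 patches per point.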
# [2] = biological target: S1141T/G551D-CFTR (Homo sapiens, UniProt P13569, G551D/S1141T)
# S1141T/G551D-CFTR, sequence (P13569 whole entry G551D/S1141T): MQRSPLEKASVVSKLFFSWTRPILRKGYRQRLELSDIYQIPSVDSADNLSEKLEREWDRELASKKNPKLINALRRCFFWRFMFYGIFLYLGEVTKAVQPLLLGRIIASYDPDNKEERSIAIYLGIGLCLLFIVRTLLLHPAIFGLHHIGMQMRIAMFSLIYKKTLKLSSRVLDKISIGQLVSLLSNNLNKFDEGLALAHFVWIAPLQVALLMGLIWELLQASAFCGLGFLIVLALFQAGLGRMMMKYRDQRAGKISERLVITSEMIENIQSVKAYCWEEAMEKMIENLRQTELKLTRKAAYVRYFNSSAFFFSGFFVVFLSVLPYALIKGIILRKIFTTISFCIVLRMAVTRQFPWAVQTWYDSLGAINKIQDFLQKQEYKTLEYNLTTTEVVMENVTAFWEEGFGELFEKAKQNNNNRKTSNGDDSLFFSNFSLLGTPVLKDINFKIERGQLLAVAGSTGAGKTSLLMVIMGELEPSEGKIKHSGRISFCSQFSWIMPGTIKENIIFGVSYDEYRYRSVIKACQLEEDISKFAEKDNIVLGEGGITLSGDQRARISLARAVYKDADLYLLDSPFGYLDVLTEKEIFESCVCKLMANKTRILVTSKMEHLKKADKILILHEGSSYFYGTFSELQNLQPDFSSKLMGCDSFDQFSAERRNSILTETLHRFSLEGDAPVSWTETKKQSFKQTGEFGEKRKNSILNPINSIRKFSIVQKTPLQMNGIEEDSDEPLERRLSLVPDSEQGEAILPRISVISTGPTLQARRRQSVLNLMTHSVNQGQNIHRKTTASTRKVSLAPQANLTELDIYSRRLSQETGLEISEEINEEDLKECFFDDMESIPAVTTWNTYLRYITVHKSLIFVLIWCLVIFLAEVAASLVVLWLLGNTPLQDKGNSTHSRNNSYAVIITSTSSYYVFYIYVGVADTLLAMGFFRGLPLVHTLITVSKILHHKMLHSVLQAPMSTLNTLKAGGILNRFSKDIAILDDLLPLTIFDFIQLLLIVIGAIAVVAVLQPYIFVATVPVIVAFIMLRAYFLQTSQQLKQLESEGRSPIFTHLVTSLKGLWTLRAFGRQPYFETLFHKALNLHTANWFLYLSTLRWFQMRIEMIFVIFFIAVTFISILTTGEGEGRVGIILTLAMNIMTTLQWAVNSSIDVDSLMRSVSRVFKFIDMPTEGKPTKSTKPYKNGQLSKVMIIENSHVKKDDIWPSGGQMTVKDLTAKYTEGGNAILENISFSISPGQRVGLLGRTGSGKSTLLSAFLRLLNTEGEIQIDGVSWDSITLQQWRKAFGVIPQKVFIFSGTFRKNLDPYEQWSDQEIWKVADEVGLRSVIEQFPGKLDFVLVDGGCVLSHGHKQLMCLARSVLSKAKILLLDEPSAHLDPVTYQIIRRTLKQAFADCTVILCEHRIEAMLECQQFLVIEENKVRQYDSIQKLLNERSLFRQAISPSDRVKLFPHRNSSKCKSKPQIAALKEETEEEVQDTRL
# Procedure, shortened: as §1
# [3] = biological target: Y304T-CFTR (Homo sapiens, UniProt P13569, Y304T)
# Y304T-CFTR, sequence (P13569 whole entry Y304T, the tested form may be a part): as the sequence (P13569 whole entry G551D/S1141T) above, with Y304T, D551G, T1141S counted along it
# Procedure, shortened: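 Relaxation assay: PKA-preactivated channels in 2 mM ATP at −30 mV exposed to test compound through a fast three-barrel perfusion system (dead time ∼30 ms). Current decay after sudden removal of 3 µM compound fitted with a single exponential to give relaxation time constant τ.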
# [4] = biological target: S1149A-CFTR (Homo sapiens, UniProt P13569, S1149A)
# S1149A-CFTR, sequence (P13569 whole entry S1149A): as the sequence (P13569 whole entry G551D/S1141T) above, with D551G, T1141S, S1149A counted along it
# Procedure, shortened: as §1
# [5] = biological target: D993A-CFTR (Homo sapiens, UniProt P13569, D993A)
# D993A-CFTR, sequence (P13569 whole entry D993A): as the sequence (P13569 whole entry G551D/S1141T) above, with D551G, D993A, T1141S counted along it
# Procedure, shortened: as §1
# [6] = biological target: F304Y-mCFTR (Mus musculus, UniProt P26361, F304Y)
# F304Y-mCFTR, sequence (P26361 whole entry F304Y): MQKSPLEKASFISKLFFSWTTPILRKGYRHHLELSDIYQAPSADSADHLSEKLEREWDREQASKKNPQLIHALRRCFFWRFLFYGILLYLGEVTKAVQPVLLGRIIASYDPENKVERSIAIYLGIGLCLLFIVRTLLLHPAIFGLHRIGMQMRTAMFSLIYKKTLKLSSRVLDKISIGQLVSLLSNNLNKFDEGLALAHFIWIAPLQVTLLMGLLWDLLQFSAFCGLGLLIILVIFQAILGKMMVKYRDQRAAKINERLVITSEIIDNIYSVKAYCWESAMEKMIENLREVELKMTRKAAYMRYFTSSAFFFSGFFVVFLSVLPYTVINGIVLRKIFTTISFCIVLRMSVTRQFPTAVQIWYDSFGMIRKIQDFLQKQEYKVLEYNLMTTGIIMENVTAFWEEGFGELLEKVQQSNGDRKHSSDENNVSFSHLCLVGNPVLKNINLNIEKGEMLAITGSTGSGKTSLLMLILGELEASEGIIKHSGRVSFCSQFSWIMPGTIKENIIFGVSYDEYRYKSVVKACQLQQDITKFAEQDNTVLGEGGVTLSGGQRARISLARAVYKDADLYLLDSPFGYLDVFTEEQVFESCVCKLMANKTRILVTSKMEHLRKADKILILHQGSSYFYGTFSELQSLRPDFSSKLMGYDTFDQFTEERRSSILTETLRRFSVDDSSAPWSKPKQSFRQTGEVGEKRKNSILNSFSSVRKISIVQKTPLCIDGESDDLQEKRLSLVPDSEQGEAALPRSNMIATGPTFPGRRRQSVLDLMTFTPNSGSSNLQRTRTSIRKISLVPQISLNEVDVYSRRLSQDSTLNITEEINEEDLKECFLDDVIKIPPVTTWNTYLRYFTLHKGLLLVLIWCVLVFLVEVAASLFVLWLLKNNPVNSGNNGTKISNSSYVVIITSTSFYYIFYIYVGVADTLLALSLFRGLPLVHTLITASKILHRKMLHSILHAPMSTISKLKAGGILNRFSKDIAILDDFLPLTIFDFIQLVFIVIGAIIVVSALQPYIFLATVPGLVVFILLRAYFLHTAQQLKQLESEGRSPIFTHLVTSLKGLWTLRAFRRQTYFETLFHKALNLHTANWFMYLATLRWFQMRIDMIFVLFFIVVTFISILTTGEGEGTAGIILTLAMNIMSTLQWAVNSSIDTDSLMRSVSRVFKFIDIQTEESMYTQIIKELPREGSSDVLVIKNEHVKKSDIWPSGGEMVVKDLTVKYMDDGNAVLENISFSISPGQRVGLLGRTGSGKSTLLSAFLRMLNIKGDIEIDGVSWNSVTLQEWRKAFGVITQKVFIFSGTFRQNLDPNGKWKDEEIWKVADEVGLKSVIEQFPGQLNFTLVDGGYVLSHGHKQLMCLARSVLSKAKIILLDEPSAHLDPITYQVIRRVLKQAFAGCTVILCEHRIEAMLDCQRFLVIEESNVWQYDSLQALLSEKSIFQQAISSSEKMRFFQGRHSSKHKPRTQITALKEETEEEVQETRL
# Procedure, shortened: as §1
# [7] = biological target: F236A-CFTR (Homo sapiens, UniProt P13569, F236A)
# F236A-CFTR, sequence (P13569 whole entry F236A): as the sequence (P13569 whole entry G551D/S1141T) above, with F236A, D551G, T1141S counted along it
# Procedure, shortened: as §1
# [8] = biological target: S1141K/G551D-CFTR (Homo sapiens, UniProt P13569, G551D/S1141K)
# S1141K/G551D-CFTR, sequence (P13569 whole entry G551D/S1141K): as the sequence (P13569 whole entry G551D/S1141T) above, with T1141K counted along it
# Procedure, shortened: as §1
# [9] = biological target: S182A-CFTR (Homo sapiens, UniProt P13569, S182A)
# S182A-CFTR, sequence (P13569 whole entry S182A): as the sequence (P13569 whole entry G551D/S1141T) above, with S182A, D551G, T1141S counted along it
# Procedure, shortened: as §1
# [10] = biological target: D924N-CFTR (Homo sapiens, UniProt P13569, D924N)
# D924N-CFTR, sequence (P13569 whole entry D924N): as the sequence (P13569 whole entry G551D/S1141T) above, with D551G, D924N, T1141S counted along it
# Procedure, shortened: as §1
# [11] = biological target: D924E-CFTR (Homo sapiens, UniProt P13569, D924E)
# D924E-CFTR, sequence (P13569 whole entry D924E): as the sequence (P13569 whole entry G551D/S1141T) above, with D551G, D924E, T1141S counted along it
# Procedure, shortened: as §1
# [12] = biological target: N1138L/G551D-CFTR (Homo sapiens, UniProt P13569, G551D/N1138L)
# N1138L/G551D-CFTR, sequence (P13569 whole entry G551D/N1138L): as the sequence (P13569 whole entry G551D/S1141T) above, with N1138L, T1141S counted along it
# Procedure, shortened: as §1
# [13] = biological target: R347C-CFTR (Homo sapiens, UniProt P13569, R347C)
# R347C-CFTR, sequence (P13569 whole entry R347C): as the sequence (P13569 whole entry G551D/S1141T) above, with R347C, D551G, T1141S counted along it
# Procedure, shortened: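 Channels in ATP exposed to test compound at pH 7.4; percent change of mean current scored. Perfusate then switched to pH 5.5, with or without prior compound exposure at pH 7.4. Fold increase taken as peak current at pH 5.5 divided by mean current at pH 7.4.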
# [14] = biological target: Q237A-CFTR (Homo sapiens, UniProt P13569, Q237A)
# Q237A-CFTR, sequence (P13569 whole entry Q237A): as the sequence (P13569 whole entry G551D/S1141T) above, with Q237A, D551G, T1141S counted along it
# Procedure, shortened: as §1
# [15] = biological target: G551D-CFTR (Homo sapiens, UniProt P13569, G551D)
# G551D-CFTR, sequence (P13569 whole entry G551D): as the sequence (P13569 whole entry G551D/S1141T) above, with T1141S counted along it
# Procedure, shortened: as §1
# [16] = biological target: N1138F/G551D-CFTR (Homo sapiens, UniProt P13569, G551D/N1138F)
# N1138F/G551D-CFTR, sequence (P13569 whole entry G551D/N1138F): as the sequence (P13569 whole entry G551D/S1141T) above, with N1138F, T1141S counted along it
# Procedure, shortened: as §1
# [17] = CHO, read-out: Efficacy (% increase) of currents by GLPG1837
# T360A-CFTR, sequence (P13569 whole entry T360A): as the sequence (P13569 whole entry G551D/S1141T) above, with T360A, D551G, T1141S counted along it
compound,measurement,setting,value
"CC1(C)Cc2c(sc(NC(=O)c3ccn[nH]3)c2C(N)=O)C(C)(C)O1 [GLPG1837, N-(3-carbamoyl-5,5,7,7-tetramethyl-5,7-dihydro-4H-thieno[2,3-c]pyran-2-yl)-lH-pyrazole-5-carboxamide]",EC50,[1],120 ± 10 nM
same,Emax,[1]; [17],120 ± 38%
same,ΔΔG,"[1]; GLPG1837, vs WT",0.459 kcal/mol
same,EC50,[2],1740 ± 310 nM
same,ΔΔG,"[2]; GLPG1837, vs G551D",0.136 kcal/mol
same,EC50,[3],> 3000 nM
same,Emax,[3]; [17],> 101%
same,ΔΔG,"[3]; GLPG1837, vs WT",<-1.45 kcal/mol
same,Relaxation time constant upon removal of GLPG1837,"[3]; mean, n = 5",4.7 ± 0.8 s and < 5 s
same,EC50,[4],160 ± 30 nM
same,Emax,[4]; [17],139 ± 36%
same,ΔΔG,"[4]; GLPG1837, vs WT",0.287 kcal/mol
same,EC50,[5],360 ± 40 nM
same,Emax,[5]; [17],283 ± 47%
same,ΔΔG,"[5]; GLPG1837, vs WT",-0.194 kcal/mol
same,EC50,[6],680 ± 180 nM
same,Potentiation of currents by GLPG1837,[6],restores the potentiating effects; also recorded: Potentiation
same,EC50,[7],340 ± 140 nM
same,Emax,[7]; [17],81 ± 14%
same,ΔΔG,"[7]; GLPG1837, vs WT",-0.16 kcal/mol
same,EC50,[8],260 ± 20 nM
same,ΔΔG,"[8]; GLPG1837, vs G551D",1.26 kcal/mol
same,EC50,[9],220 ± 40 nM
same,Emax,[9]; [17],138 ± 23%
same,ΔΔG,"[9]; GLPG1837, vs WT",0.098 kcal/mol
same,EC50,[10],2290 ± 780 nM
same,ΔΔG,"[10]; GLPG1837, vs WT",-1.29 kcal/mol
same,Efficacy (% increase) of currents by GLPG1837,[10]; maximal percent increase,464 ± 73%
same,EC50,[11],710 ± 70 nM
same,Emax,[11]; [17],194 ± 8%
same,ΔΔG,"[11]; GLPG1837, vs WT",-0.595 kcal/mol
same,EC50,[12],80 ± 20 nM
same,Emax,[12]; [17],253 ± 32%
same,ΔΔG,"[12]; GLPG1837, vs G551D",1.96 kcal/mol
same,Effect of GLPG1837 on currents,[13]; pH 5.5,effectively potentiates
same,Percent of inhibition of currents by GLPG1837,[13]; pH 7.4,16 ± 3%
same,EC50,[14],920 ± 320 nM
same,Emax,[14]; [17],615%
same,ΔΔG,"[14]; GLPG1837, vs WT",-0.748 kcal/mol
same,EC50,[15],2190 ± 330 nM
same,EC50,[16],160 ± 50 nM
same,Emax,[16]; [17],666 ± 131%
same,ΔΔG,"[16]; GLPG1837, vs G551D",1.55 kcal/mol

# Source: publication PMC6605684 (The Journal of General Physiology, 2019)
